In all, about 360,000 compounds went through this assay and about 1,100 (0.31%) were called active. The sample holds actives, similar compounds and a random draw of the others, so the mix is not that of the screen. Unmarked numbers belong to inactive results.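 Rule for the calls: active = activation above the run cutoff, the mean activation of all test compounds plus 3 SD (cut at about 18% in these data); inactive = the rest.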

Sequence of Muscarinic acetylcholine receptor M5 (Homo sapiens) (P08912 whole entry, looked up): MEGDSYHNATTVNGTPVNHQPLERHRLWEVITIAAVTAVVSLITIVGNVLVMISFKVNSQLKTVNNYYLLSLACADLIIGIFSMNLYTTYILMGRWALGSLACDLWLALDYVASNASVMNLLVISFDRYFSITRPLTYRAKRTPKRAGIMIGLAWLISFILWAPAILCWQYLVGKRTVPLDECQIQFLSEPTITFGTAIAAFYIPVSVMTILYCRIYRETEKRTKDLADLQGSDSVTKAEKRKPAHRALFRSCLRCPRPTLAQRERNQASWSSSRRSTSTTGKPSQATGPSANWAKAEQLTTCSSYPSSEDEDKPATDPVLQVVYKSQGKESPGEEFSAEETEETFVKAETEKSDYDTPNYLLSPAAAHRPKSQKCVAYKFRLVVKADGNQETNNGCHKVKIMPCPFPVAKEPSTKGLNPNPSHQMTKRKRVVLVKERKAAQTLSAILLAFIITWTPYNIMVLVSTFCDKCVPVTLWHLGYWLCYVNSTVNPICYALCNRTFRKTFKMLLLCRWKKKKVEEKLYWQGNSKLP

This experiment deals with Muscarinic acetylcholine receptor M5 (Homo sapiens) (UniProt P08912). Description: CHRM5 PAMs potentiating acetylcholine calcium signal – CHO-K1 cells, Fluo-8 calcium fluorescence, primary screen (AID 624038). Conditions: CHO-K1 hM5, Fluo-8 calcium, ACh EC20 PAM; at 3 µM; stronger effect = higher value; 0% = ACh EC20, 100% = ACh EC100. Put shortly:
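System: CHO-K1 hM5 cells. Reagent: acetylcholine, EC20 level. Compound dosing: single dose, 3 µM nominal final test concentration. Timing: Post-acetylcholine fluorescence recording 140 s. Detection: Fluo-8 calcium fluorescence. Read-out: % activation, ACh-normalized. Benchmarks: ACh EC20 and EC100 wells. Repeats: singlicate, one well per test compound.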
For `CSc1ncc(Sc2ccccc2)c(C(=O)O)n1`, the activation was 23.2% (active).

For `CCOC(=O)N1CCC(NC(=O)C(C)n2c3ccccc3c3cnn(C)c(=O)c32)CC1` (centres undefined), the activation was -5.66%.

Regarding `O=C(/C=C/c1c(Cl)cccc1Cl)NCc1ccccc1`, the activation is 0.05%.

On to `Cc1cc(C)n(-c2nnc(N3CCN(c4ccccc4)CC3)nn2)n1`, for which the activation was -0.36%.

On to `CCOc1ccc(N(C)S(=O)(=O)c2cnc[nH]2)cc1`, for which the activation was 11.8%.

In the case of `COc1ccc(NC(=O)CC(NC(C)c2ccccc2)C(=O)O)cc1` (centres undefined), the activation was -1.9%.

For `O=C(NNS(=O)(=O)c1ccc(F)cc1)c1cnccn1`, the activation was -12.5%.

In the case of `Cc1cccc(-c2noc(-c3ccc(F)cc3)n2)c1`, the activation is 18.1% (active).

For the compound `CCN(Cc1ccccc1)S(=O)(=O)c1cc2c3c(c1)CCN3C(=O)CC2`, the activation was 3.77%.

Consider `COc1ccc(S(=O)(=O)N2CCN(CC(=O)N3CCNC3=O)CC2)cc1OC`, for which the activation was 2.2%.

As for `Cc1ccc(C(c2sc3nc(C)nn3c2O)N2CCN(c3ccccc3)CC2)cc1` (centres undefined), the activation is 5.14%.

Regarding `Nc1ccn(CC(=O)N2CCN(c3ccccn3)CC2)c(=O)n1`, the activation is 19% (active).

For the compound `CC(=O)N1c2ccc(S(=O)(=O)N3CCC(C(=O)NC4CCCCC4C)CC3)cc2CC1C` (centres undefined), the activation was -5.55%.

For `Cc1cccc(OCC(=O)OCC(=O)Nc2ccc(Cl)cn2)c1`, the activation is 5.11%.

On to `COc1ccc2c(c1OC)C(=O)OC2Nc1nc(-c2ccccc2)cs1` (centres undefined), for which the activation is 4.62%.

As to `CCOc1ccc(S(=O)(=O)N2CCCC(C(=O)N3CCC(C(N)=O)CC3)C2)cc1Cl` (centres undefined), the activation is 5.31%.

Take `COC(=O)c1ccc(C)c(NC(=O)C2CC(=O)N(C3CCCC(C)C3C)C2)c1` (centres undefined): the activation was 0.01%.

As for `O=C(COC(=O)/C=C/c1ccc(OC(F)F)cc1)NC1CCCCC1`, the activation is -3.38%.

`CN1C2CCC1CC(NC(=O)c1ccc([N+](=O)[O-])cc1)C2` (centres undefined): the activation is 0.81%.

As to `C=CCN1C(=O)C(O)(CC(=O)c2ccc(Cl)cc2)c2ccccc21` (centres undefined), the activation was 12.2%.

For `CCNC(=S)NNC(=O)C1CCN(Cc2ccccc2)CC1`, the activation was 22.7% (active).

For `Cc1ccc(C(=O)OC2=CC(=O)CC(C)(C)C2)cc1`, the activation is 0.4%.

Regarding `CC(C)Oc1ccc(CN2CCC(n3nccc3NC(=O)c3cccnc3)CC2)cc1`, the activation was 0.11%.

As to `CC(NCc1cccs1)C(=O)Nc1cc(Cl)cc(Cl)c1` (centres undefined), the activation is -6.98%.

Regarding `CCc1c(C)sc(NC(=O)c2cccs2)c1C(N)=O`, the activation is -8.58%.

In the case of `Cc1ccc(S(=O)(=O)N(C)C)cc1NC(=O)CN1c2cccc3cccc(c23)S1(=O)=O`, the activation is -2.16%.

Turning to `Cc1c(C(=O)NCC2CC2)sc(=O)n1Cc1cccc(F)c1`, the activation was 2.84%.

Consider `Cc1ccc(NC(=O)Cn2cnc3c(OCc4ccccc4)ncnc32)cc1C`, for which the activation is 1.1%.

Regarding `Cc1c(Cl)cccc1NC(=O)CC1SC(=NCC2CCCO2)NC1=O` (centres undefined), the activation is -3.09%.

As to `Cc1cc(N2CCCC2)ccc1NC(=O)COc1ccc(Cl)cc1`, the activation is -6.11%.

On to `CC(=O)N1CCN(CCN=CC2=C(O)CC(C)(C)CC2=O)CC1`, for which the activation was -3.36%.

Take `S=C(Nc1ccc(Br)cc1Cl)N1CCC2(CC1)OCCO2`: the activation is -0.18%.

`CCC1CCCCN1CCNC(=O)c1[nH]c(C)c(C(C)=O)c1C` (centres undefined): the activation is 20.7% (active).

Consider `CC(C)CN1CCNC(=O)C1CC(=O)N(C)CC1CCOCC1` (centres undefined), for which the activation is 1.55%.

Take `O=C(COc1ccc(Cl)cc1)NCCS(=O)(=O)N1CCN(c2ccc(F)cc2)CC1`: the activation is -8.06%.

For `Cc1ccc(CNC(=O)CCN2C(=O)[C@@H]3Cc4ccccc4CN3C2=O)cc1`, the activation is -3.61%.

Take `CC(=O)Nc1ccc(N2C(=O)CCC2=O)cc1C`: the activation was 30.9% (active).

Consider `CCCC1=Nc2cc(C(=O)NCc3ccco3)ccc2Sc2ccccc21`, for which the activation is 19.8% (active).

`OC[C@H]1O[C@@H](c2nc(-c3nc(-c4ccc(F)cc4)no3)cs2)[C@H](O)[C@@H](O)[C@H]1O`: the activation was -2.26%.

Take `O=C(O)C(CCc1ccccn1)c1ccccc1` (centres undefined): the activation was 19.2% (active).

Regarding `Cc1ccc(NC(=O)CSc2nnc(CNC(=O)c3ccccc3F)o2)cc1Cl`, the activation was -1.76%.

Turning to `Cc1cc(C)cc(NC(=O)N2CCC(NC(=O)c3ccc(F)cc3)CC2)c1`, the activation was 18.7% (active).

For the compound `CCOC(=O)c1c(NC(=O)c2cccs2)sc(C)c1C`, the activation is 27.8% (active).

With `COCCNC(=O)C1CCN(C(=O)C2CC(=O)N(c3ccc(C)cc3)C2)CC1` (centres undefined), the activation was 19.9% (active).

Turning to `CCOC(=O)C1=C(C)OC(N)=C(C#N)C1c1cncc(-c2ccc(F)cc2)c1` (centres undefined), the activation is -7.72%.

Turning to `CC(C)CN(C(=O)CSc1nncn1C)C1CCS(=O)(=O)C1` (centres undefined), the activation was 11.7%.

`COc1ccc(C2=NN(C(=O)CSc3nnnn3C)C(c3ccco3)C2)cc1` (centres undefined): the activation was 8.48%.

For the compound `C=CCn1c(=S)[nH]c2scc(-c3ccco3)c2c1=O`, the activation was -1.04%.

With `Cc1cc(NS(=O)(=O)c2ccc(NC(=O)c3cccc(OC(F)F)c3)cc2)nc(C)n1`, the activation was 1.34%.

On to `O=C(NCc1ccco1)c1cccc(-c2ccc3nncn3c2)c1`, for which the activation is -4.68%.

Consider `Cc1ccc(-c2cccc([C@H]3[C@@H]4C=CC[C@@H](C)[C@@H]4C(=O)N3Cc3ccccc3)c2)cc1`, for which the activation is -3.69%.

With `CCOC1CS(=O)(=O)CC1OCC` (centres undefined), the activation was 27.7% (active).

For the compound `CC(CCc1ccccc1)NC(=O)COC(=O)c1ccc(F)cc1` (centres undefined), the activation is -4.05%.

As to `Cn1nccc1NC(=O)CC(CC(=O)O)c1ccccc1` (centres undefined), the activation is -3.88%.

As for `CN(C)c1ccc(/C=N/NC(=O)c2ccc(Cn3cc(Br)cn3)o2)cc1`, the activation was -6.88%.

Consider `Cc1ccc(S(=O)(=O)NNC(=O)/C=C/c2cccc(F)c2)cc1`, for which the activation was -0.46%.

Consider `O=C(O)c1ccc(COCC(F)(F)F)cc1`, for which the activation was -0.76%.

With `COc1cccc(OC)c1C(=O)Nc1ccc(N2CCCCC2)cc1`, the activation is 20.9% (active).

`Cc1cc(C(=O)OCC(=O)Nc2nccs2)c2ccccc2n1`: the activation was -1.11%.

The values above are taken from PubChem BioAssay AID624038 (The Scripps Research Institute Molecular Screening Center, 2012).
